Compounds with a hit are over-represented: about 2.9% of the library has one in this group of screens.
NLRP3 yeast inh – NALP3 inhibition in yeast | 330,000 compounds, 0.39% hits | inhibition, % at 10 µM | AID 2825 | Yeast reconstituted NLRP3/ASC/caspase-1, beta-gal luminescence, 24 h;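 active = inhibition of 50% or more; inactive = inhibition below 50%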;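 also: plate controls were induced DMSO wells for no effect and uninduced yeast grown without galactose for full effect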
PolyA inh – inhibitors of polyadenylation in S. cerevisiae; 300,000 compounds, 0.02% hits; S. cerevisiae SKY197-pL101 polyadenylation reporter, beta-gal luminescence; efflux-impaired pdr1/pdr3 knockout yeast; score 100 = 6 SD above DMSO; activity score, % at 12 µM;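 active = lowest replicate activity score at least 50, where 100 means six control SD above control mean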;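 also: yeast exposed to compound for 9 h at 30 °C; higher score means more reporter readthrough which indicates perturbed polyadenylation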
NALP1 yeast inh – NALP1 inhibition | inhibition, % at 10 µM | 280,000 compounds, 0.61% hits | S. cerevisiae NALP1/ASC/caspase-1 growth, X-gal OD620, 72 h; in the data active = inhibition mostly above about 24%, no sharp cut-off; inactive = mostly below about 32%
Mot1-301 SUMO – SUMOylation pathway inhibition by Mot1-301 growth rescue; S. cerevisiae Mot1-301 growth rescue, ATP luminescence, 38.5C; percent above DMSO median, 100 means doubled; 320,000 compounds, 1% hits; growth rescue, % at 18.8 µM;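 active = every valid replicate shows activation above 250% relative to neutral control wells; inactive = the rest, any valid replicate at or below 250%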;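 also: OY570 slx delta 5 strain wells were the positive control but not used for scaling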
IMP-1 inh – blocks Pseudomonas aeruginosa IMP-1 metallo-beta-lactamase. inhibition, % at 5.6 µM. 290,000 compounds, 0.45% hits. purified IMP-1, nitrocefin hydrolysis, epi-absorbance fluorescence;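 active = inhibition above the mean plus 3 SD of all compounds in the same screening run, cut at about 4.5% in these data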;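 also: 0% = IMP-1 with DMSO and 100% = DMSO wells lacking enzyme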
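System: Purified recombinant IMP-1 metallo-beta-lactamase enzyme | Measured by: Fluorescence quenching readout, ex 480/em 530 nm | Replication: Singlicate | Incubation: 15 min preincubation plus 25 min reaction at 25 °C | Evaluation: Percent inhibition from optical density relative to buffer-blank wells | Benchmarks: DMSO with and without IMP-1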
VIM-2 inh – blocks Pseudomonas aeruginosa VIM-2 metallo-beta-lactamase; purified VIM-2, nitrocefin hydrolysis, epi-absorbance fluorescence; inhibition, % at 5.6 µM; 290,000 compounds, 0.89% hits;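 active = inhibition above the mean of all tested compounds plus 3 SD, cutoff set per screening run, cut at about 7.5% in these data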;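 also: red hydrolysis product quenches plate fluorescence so inhibitors raise well fluorescence; 0% = enzyme with DMSO and 100% = DMSO without enzyme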
Yeast Mot1 SUMO – yeast SUMO pathway inhibition in dose response; shares compounds with Mot1-301 SUMO; 2,300 tested, under 10 active; AID 493004; growth activity, percent, % at 42 µM; S. cerevisiae Mot1-301 galactose growth, ATP luminescence, 24 h; -100 = growth of slx-deleted rescue strain;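 active = Signal drops as the depositor expects, and the fitted half-maximal dose is no more than ten times the top valid tested dose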;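 also: more negative values mean stronger growth rescue toward the control strain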
* marks the source's active call; other numbers are inactive results; nt = not tested or not shown; + = active, no number; ! = repeats disagree; [ ] = remark or other dose.

SMILES | NLRP3 yeast inh | PolyA inh | NALP1 yeast inh | Mot1-301 SUMO | IMP-1 inh | VIM-2 inh | Yeast Mot1 SUMO
O=C(Nc1cc(F)ccc1F)C1CCCO1 (stereo unspecified) | -16.2 | -4.2 | 19.8 | + | -3.9 | -6.0 | 0.0
Cn1c(N)c(C(=O)COC(=O)c2cc(-c3ccco3)nc3ccccc23)c(=O)n(Cc2ccccc2)c1=O | 13.2 | -14.6 | 28.2 | -11.2 | -0.8 | -0.3 | nt
O=C(/C=C/c1cccc([N+](=O)[O-])c1)NCCSCc1ccc(Cl)cc1Cl | 15.2 | -8.5 | 35.5 | 367.6* | -2.9 | -1.2 | -0.5
CCOc1ccc2[nH]c(=O)c(CN(Cc3nnnn3Cc3ccco3)C3CCCCC3)cc2c1 | 15.5 | -2.9 | -17.2 | -6.6 | 4.3 | 6.2 | nt
Cc1cc(C(=O)N2CCN(S(=O)(=O)c3ccc(C)c(C)c3)CC2)no1 | 15.0 | nt | nt | nt | nt | nt | nt
O=C(CN(CC1CCCO1)C(=O)CNS(=O)(=O)c1ccc(F)cc1)NCc1ccccc1 (stereo unspecified) | 0.3 | 0.9 | 11.0 | 886.2* | -2.0 | -1.9 | 0.3
CCN(C(=O)Nc1ccccc1OC)c1c(N)n(Cc2ccccc2)c(=O)[nH]c1=O | -12.2 | 6.3 | -7.7 | 471.4* | -5.0 | -5.7 | 0.0
CSc1nc(NCc2ccccc2)c2c3c(sc2n1)CN(C)CC3 | 18.7 | -23.7 | 29.1 | 0.1 | -0.4 | 3.6 | nt
Cc1cc(C)n(C(=O)CNC(=O)c2ccc3c(c2)OCCO3)n1 | 8.9 | 7.5 | 26.1 | 601.1* | 1.4 | 1.9 | 0.0
O=[N+]([O-])c1ccc2nc(-c3ccncc3)[nH]c2c1 | 16.3 | 10.8 | -7.6 | 304.6 | -2.6 | -3.3 | nt
CCN(C(=O)COC(=O)c1cc([N+](=O)[O-])ccc1N1CCOCC1)C1CCCCC1 | 16.4 | 4.9 | nt | 537.7* | nt | nt | 1.1
O=C(NC1CCc2ccccc21)c1cc(COc2ccc(F)cc2F)on1 (stereo unspecified) | 1.6 | 11.7 | -5.9 | 396.1* | -0.2 | 3.2 | 0.1
CCOC(=O)Cn1c(=O)n(Cc2ccco2)c(=O)c2ccc(C(=O)NCCc3ccccc3)cc21 | 4.0 | 8.5 | 18.9 | 370.1* | -4.6 | -4.2 | -0.3
O=C(O)COc1ccc(=O)n(-c2ccccc2)n1 | 8.7 | 3.6 | 13.0 | + | -3.6 | -5.4 | 0.3
COc1ccc2c(c1)[C@H]1[C@H](CO2)[C@H](c2ccccc2)[C@]2(C)C(=O)Nc3ccc(Br)cc3C(=O)N12 | 13.1 | nt | nt | 548.5* | nt | nt | -0.8
CSCCC(NC(=O)c1ccccc1Cl)C(=O)Nc1ccncc1 (stereo unspecified) | 14.7 | nt | nt | nt | nt | nt | nt
CCOC(=O)C(NC(=O)c1ccccc1)(N1CCOCC1)C(F)(F)F (stereo unspecified) | 19.8 | 6.6 | 15.7 | + | -2.4 | -1.8 | 0.0
O=C1/C(=C/c2cccnc2)SC(=NCc2ccccc2)N1Cc1ccccc1 | 4.9 | 3.6 | 15.1 | -10.5 | -3.5 | -2.1 | nt
C[C@H](CO)N1C[C@H](C)[C@@H](CN(C)S(=O)(=O)c2ccc(F)cc2)Oc2ccc(NC(=O)C3CCCCC3)cc2C1=O | 13.5 | nt | nt | 8.9 | nt | nt | nt
CCOc1ccc(S(=O)(=O)N2CCC(C(=O)NCc3ccncc3)CC2)cc1 | 13.5 | -6.5 | 16.0 | 0.2 | -2.4 | 0.0 | nt
CCOC(=O)CSc1nc2ccccc2c(=O)n1CC1CCCC1 | 8.1 | -17.0 | -104.4 | -10.5 | -3.6 | -3.1 | nt
CN(C)CCOC(=O)CCc1ccccc1 | 14.3 | 3.2 | 9.4 | 560.1* | -2.8 | -2.8 | -0.1
COc1cc(C(=S)N2CCOCC2)cc(OC)c1OS(=O)(=O)c1ccc(C)cc1 | 4.0 | -9.7 | -0.5 | -11.9 | -1.4 | -0.4 | nt
Cn1cc(C(=O)N2CCCC(Nc3ccc(F)cc3)C2)c2ccccc21 (stereo unspecified) | 8.2 | 12.4 | -16.3 | 662.5* | -0.6 | 1.9 | 0.7
CCNC(=S)Nc1ccc(C)c(S(=O)(=O)Nc2ccccc2OC)c1 | 10.3 | -1.6 | 5.3 | 398.3* | -0.2 | 0.9 | -0.6
SMILES | NLRP3 yeast inh | PolyA inh | NALP1 yeast inh | Mot1-301 SUMO | IMP-1 inh | VIM-2 inh | Yeast Mot1 SUMO
O=C1/C(=C\c2c(NCCOCCO)nc3ccccn3c2=O)SC(=S)N1Cc1ccco1 | 30.3 | 5.0 | 24.2 | -12.6 | -2.7 | 1.0 | nt
O=C(Cn1cnc([N+](=O)[O-])c1)Nc1ccccc1C(F)(F)F | 14.5 | -1.8 | 6.4 | 6.8 | -4.7 | -1.9 | nt
Cc1c(C(=O)Nc2ccc(C(F)(F)F)cc2)sc2ncn(CC(=O)N3CCN(c4ccccn4)CC3)c(=O)c12 | 0.4 | 26.7 | -9.7 | 34.7 | 2.3 | -0.5 | nt
COc1ccc(OC)c(NC(=O)CNC(=O)Cn2ccc3ccccc3c2=O)c1 | 6.5 | -4.3 | 9.7 | 503.4* | 0.7 | -1.2 | 0.1
Cc1nc(-c2ccncc2)sc1C(=O)Nc1ccc(Br)cc1 | 9.8 | -6.2 | 10.5 | 744.7* | -0.6 | -0.4 | -0.5
O=C(O)/C=C\C(=O)NC1CCCCC1 | 18.9 | 11.7 | 31.5 | 509.1* | -0.9 | -1.0 | 0.7
NS(=O)(=O)c1ccc(NC(=O)CSc2nc3c(cnn3-c3ccccn3)c(=O)[nH]2)cc1 | 22.3 | nt | nt | nt | nt | nt | nt
COc1cccc(N2CCN(c3ccc([N+](=O)[O-])cn3)CC2)c1 | 12.2 | 0.6 | -8.2 | 331.7 | -4.6 | -3.3 | nt
CCCOC(=O)c1c(-c2ccc(OC)cc2)oc2ccc(-c3ccc(OC)nc3)cc12 | 13.0 | 3.5 | -4.5 | 632.6* | -1.7 | 0.8 | -0.3
O=C(NNC(=O)c1ccc(-n2cncn2)c([N+](=O)[O-])c1)c1ccc(Cl)cc1 | 3.8 | 7.5 | nt | 671.6* | nt | nt | 0.1
Nc1cc(N2CCCCC2)c(Cl)cc1[N+](=O)[O-] | -8.2 | -2.0 | 13.2 | -16.1 | -2.4 | -1.8 | nt
COc1ccc(-n2nc([N+](=O)[O-])c(=NCc3cccnc3)n2O)cc1 | 20.7 | 7.2 | -27.0 | 7.1 | -0.5 | -0.3 | nt
COc1cc(NC(=S)N2CCN(C(=O)C3CCCO3)CC2)c(OC)cc1Cl (stereo unspecified) | 29.8 | -12.9 | 18.3 | 370.0* | -2.6 | -6.0 | 0.8
CC(C)(C)C(=O)C(Cl)C(=O)Nc1ccccc1 (stereo unspecified) | -27.0 | 20.2 | nt | 604.1* | -0.9 | -0.4 | -3.9
CCOc1ccc(C(=O)Nc2ccc(CN3CCOCC3)cc2)cc1Br | 27.4 | 7.5 | 11.4 | 364.9* | -3.7 | -0.8 | 0.5[21 µM]
Cc1ccc(C(C)C)c(OCc2nn(CC(=O)c3ccc(OC(F)F)cc3)c3[n+]2CCCCC3)c1 | 0.1 | 0.3 | -23.7 | -22.0 | -3.0 | -4.1 | nt
COc1ccc2c(c1)[C@H]1[C@H](CO2)[C@H](c2ccccc2)[C@]2(C)C(=O)Nc3cc(F)ccc3C(=O)N12 | 16.4 | nt | nt | 375.5* | nt | nt | -1.0

Screening data (PubChem)
